Consider two compounds from ChEMBL document CHEMBL3045292, “Synthesis and herbicidal activity of 2-(7-fluoro-3-oxo- 3,4-dihydro-2H-benzo[b][1,4]oxazin-6-yl)isoindoline-1,3-diones” (J Agric Food Chem, 2005).

Data set [1] in a line: Phytotoxicity against Brassica rapa subsp. oleifera assessed as growth inhibition at 30 g/ha pre-emergence treatment measured after 15 days by crop-selectivity assay. The format is organism-based. Particulars: in vivo, read-out: GI.
Data set [2] can be described thus: Phytotoxicity against Triticum aestivum (wheat) assessed as growth inhibition at 75 g/ha pre-emergence treatment measured after 15 days by crop-selectivity assay. Type of data set: organism-based. Particulars: in vivo, read-out: GI. The method, boiled down:
(§1)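 Compounds were formulated as 100 g/L emulsifiable concentrates, with DMF as solvent and Tween-80 as emulsifier, then diluted in water to the required rate. They were sprayed on pot-grown plants in a greenhouse, in clay soil (pH 6.5, 1.6% organic matter, 37.3% clay, CEC 12.1 cmol/kg). Untreated and DMF-treated plants served as controls. Percent growth inhibition was scored visually 15 days after treatment.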

The subject of data set [3] is Glycine max. Description: (§2) Phytotoxicity against Glycine max (soybean) assessed as growth inhibition at 75 g/ha pre-emergence treatment measured after 15 days by crop-selectivity assay. Type of data set: organism-based. Conditions: in vivo, other, 360 h.
Data set [4] deals with Abutilon theophrasti. The experiment in a line: Herbicidal activity against Abutilon theophrasti (velvetleaf) assessed as weed growth inhibition at post-emergence treatment […]. Type of data set: functional, organism-based. In short, it runs like this:
(§3)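 Pot-grown plants in the greenhouse, in clay soil (pH 6.5, 1.6% organic matter, 37.3% clay, CEC 12.1 cmol/kg). Compound was made up as a 100 g/L emulsified concentrate (DMF, Tween-80), diluted in water and sprayed at 75 g ai/ha. Pre-emergence spraying was 24 h after sowing; post-emergence at two-leaf (dicots) or one-leaf (monocots) stage. Untreated and DMF controls. Percent growth inhibition scored visually 15 days post-treatment.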

For data set [5], the system named is Zea mays. Description: (§4) Phytotoxicity against Zea mays (maize) assessed as growth inhibition at 150 g/ha pre-emergence treatment measured after 15 days by crop-selectivity assay. The format is organism-based. Particulars: in vivo, other, 360 h. In short, it runs like this: as §1
Data set [6] concerns Gossypium. The experiment in a line: Phytotoxicity against Gossypium (cotton) assessed as growth inhibition at 7.5 g/ha pre-emergence treatment measured after 15 days by crop-selectivity assay. The format is organism-based. Particulars: in vivo, other, 360 h.
Data set [7] relates to Abutilon theophrasti. Description: Herbicidal activity against Abutilon theophrasti (velvetleaf) assessed as weed growth inhibition at 75 g/ha pre-emergence treatment […]. Type of data set: functional. Conditions: read-out: GI. In short, it runs like this:
as §3

The subject of data set [8] is Triticum aestivum. The experiment in a line: (§5) Phytotoxicity against Triticum aestivum (wheat) assessed as growth inhibition at 7.5 g/ha post-emergence treatment measured after 15 days by crop-selectivity assay. Type of data set: organism-based. Conditions: in vivo, other, 360 h. The method, boiled down:
as §1

Data set [9] in a line: Phytotoxicity against Triticum aestivum (wheat) assessed as growth inhibition at 150 g/ha pre-emergence treatment measured after 15 days by crop-selectivity assay. Type of data set: organism-based. Particulars: in vivo, read-out: GI.
Data set [10] deals with Glycine max. The experiment in a line: Phytotoxicity against Glycine max (soybean) assessed as growth inhibition at 7.5 g/ha pre-emergence treatment measured after 15 days by crop-selectivity assay. Type of data set: organism-based. Conditions: in vivo, other, 360 h.
For data set [11], the system named is Triticum aestivum. The experiment in a line: (§6) Phytotoxicity against Triticum aestivum (wheat) assessed as growth inhibition at 15 g/ha post-emergence treatment measured after 15 days by crop-selectivity assay. Type of data set: organism-based. Conditions: in vivo, other, 360 h.
For data set [12], the system named is Triticum aestivum. The experiment in a line: (§7) Phytotoxicity against Triticum aestivum (wheat) assessed as growth inhibition at 30 g/ha post-emergence treatment measured after 15 days by crop-selectivity assay. Conditions: in vivo, other, 360 h. Type of data set: organism-based.
Data set [13] relates to Gossypium. The experiment in a line: Phytotoxicity against Gossypium (cotton) assessed as growth inhibition at 75 g/ha pre-emergence treatment measured after 15 days by crop-selectivity assay. The format is organism-based. Particulars: in vivo, other, 360 h.
Data set [14] is described as follows: Phytotoxicity against Brassica rapa subsp. oleifera assessed as growth inhibition at 150 g/ha pre-emergence treatment measured after 15 days by crop-selectivity assay. Type of data set: organism-based. Conditions: in vivo, read-out: GI.
A short description of data set [15]: Phytotoxicity against Brassica rapa subsp. oleifera assessed as growth inhibition at 7.5 g/ha post-emergence treatment measured after 15 days by crop-selectivity assay. Particulars: in vivo, read-out: GI. Type of data set: organism-based.
For the next data set, the system named is Amaranthus blitum. The experiment in a line: Herbicidal activity against Amaranthus blitum assessed as weed growth inhibition at 75 g/ha post-emergence treatment […]. Type of data set: functional. Conditions: read-out: GI. In short, it runs like this: as §3
Data set [16] in a line: Phytotoxicity against Oryza sativa (rice) assessed as growth inhibition at 15 g/ha pre-emergence treatment measured after 15 days by crop-selectivity assay. Type of data set: organism-based. Particulars: in vivo, read-out: GI.
The subject of data set [17] is Oryza sativa. Description: (§8) Phytotoxicity against Oryza sativa (rice) assessed as growth inhibition at 7.5 g/ha post-emergence treatment measured after 15 days by crop-selectivity assay. Particulars: in vivo, other, 360 h. The format is organism-based.
A short description of data set [18]: Phytotoxicity against Oryza sativa (rice) assessed as growth inhibition at 75 g/ha pre-emergence treatment measured after 15 days by crop-selectivity assay. The format is organism-based. Conditions: in vivo, read-out: GI.
For data set [19], the system named is Triticum aestivum. The experiment in a line: (§9) Phytotoxicity against Triticum aestivum (wheat) assessed as growth inhibition at 15 g/ha pre-emergence treatment measured after 15 days by crop-selectivity assay. Particulars: in vivo, other, 360 h. The format is organism-based.
Data set [20] concerns Zea mays. Description: (§10) Phytotoxicity against Zea mays (maize) assessed as growth inhibition at 75 g/ha pre-emergence treatment measured after 15 days by crop-selectivity assay. The format is organism-based. Particulars: in vivo, other, 360 h. The method, boiled down:
as §1

Data set [21] relates to Triticum aestivum. The experiment in a line: (§11) Phytotoxicity against Triticum aestivum (wheat) assessed as growth inhibition at 30 g/ha pre-emergence treatment measured after 15 days by crop-selectivity assay. Type of data set: organism-based. Particulars: in vivo, other, 360 h. The method, boiled down: as §1
Data set [22] relates to Oryza sativa. The experiment in a line: (§12) Phytotoxicity against Oryza sativa (rice) assessed as growth inhibition at 7.5 g/ha pre-emergence treatment measured after 15 days by crop-selectivity assay. Type of data set: organism-based. Conditions: in vivo, other, 360 h.
Data set [23] can be described thus: as §2. Type of data set: organism-based. Particulars: in vivo, 75 g/ha, read-out: GI.
Data set [24] is described as follows: as §4. Type of data set: organism-based. Particulars: in vivo, 150 g/ha, read-out: GI. The method, boiled down:
as §1

The nature of data set [25]: as §5. Particulars: in vivo, 7.5 g/ha, read-out: GI. The format is organism-based. The method, boiled down:
as §1

A short description of data set [26]: as §6. Type of data set: organism-based. Particulars: in vivo, 15 g/ha, read-out: GI.
Data set [27] in a line: as §7. Type of data set: organism-based. Particulars: in vivo, 30 g/ha, read-out: GI.
Data set [28] in a line: as §8. Type of data set: organism-based. Particulars: in vivo, 7.5 g/ha, read-out: GI.
Data set [29] can be described thus: as §9. The format is organism-based. Conditions: in vivo, 15 g/ha, read-out: GI.
Data set [30] can be described thus: as §10. The format is organism-based. Conditions: in vivo, 75 g/ha, read-out: GI. The method, boiled down:
as §1

The nature of data set [31]: as §11. The format is organism-based. Particulars: in vivo, 30 g/ha, read-out: GI. In short, it runs like this: as §1
Data set [32] is described as follows: as §12. Particulars: in vivo, 7.5 g/ha, read-out: GI. The format is organism-based.

Regarding `C#CCN1C(=O)COc2cc(F)c(N3C(=O)c4ccc(F)cc4C3=O)cc21`, the inhibition at 360 h in [1] was above 10%; in data set [2] it was above 10%; in data set [9] it was above 10%; in data set [14], above 10%; in [15], above 10%; in data set [16], 1%. In [18], the inhibition at 360 h is above 10%. For the same compound, the “growth inhibition (GI)” value with Glycine max [3], with Zea mays [5], in the data set on Gossypium [6], in the data set with Triticum aestivum [8], in the data set on Glycine max [10] and with Triticum aestivum [11] was “Non-toxic” in each case. In addition, the “growth inhibition (GI)” value with Triticum aestivum [12], with Gossypium [13], with Oryza sativa [17], in the data set with Triticum aestivum [19], in the data set with Zea mays [20] and in the data set on Triticum aestivum [21] was “Non-toxic” in each case. In addition, in the data set on Oryza sativa [22], the “growth inhibition (GI)” value was “Non-toxic”. Moreover, the IC50 in the data set on Abutilon theophrasti [4] amounted to 3.6 g/ha. Further, the inhibition of growth at 75 g/ha in the data set on Abutilon theophrasti [7] and in the data set on Amaranthus blitum was above 80% each time.
As to `C#CCN1C(=O)COc2cc(F)c(N3C(=O)C4=C(CCCC4)C3=O)cc21` [FLUMIOXAZIN], the inhibition at 360 h in data set [1] is above 10%; in [2], above 10%; in data set [23], above 10%; in data set [24], 1%; in data set [25] it was above 10%; in data set [9], above 10%. Further, the inhibition at 360 h in [26], in [27], in data set [14], in [15], in data set [16] and in [28] was above 10% each time. Further, the inhibition at 360 h in data set [18] was above 10%; in data set [29], above 10%; in data set [30] it was 1%; in [31] it was above 10%; in [32] it was above 10%. In addition, the IC50 in the data set on Abutilon theophrasti [4] is recorded as 1 g/ha. Besides, the “growth inhibition (GI)” value in the data set with Gossypium [6], in the data set with Glycine max [10] and in the data set on Gossypium [13] was “Non-toxic” in each case. In addition, the inhibition of growth at 75 g/ha with Abutilon theophrasti [7] and in the data set with Amaranthus blitum was above 80% throughout.
